Screening results deposited in PubChem by several laboratories.
ROMK mod = modulates human ROMK potassium channel activity; AID 1918; 2% of 130,000 active; Tet-inducible ROMK, thallium flux fluorescence; actives lie on both sides; B-score at 10 µM;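 active = signal ratio slope over the read window, or its plate-corrected B-score, at least 3 SD from the plate mean, either direction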;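 also: B-score of the F/F0 ratio slope over 7 to 12 s after thallium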
Target sequence (P48048 whole entry, looked up): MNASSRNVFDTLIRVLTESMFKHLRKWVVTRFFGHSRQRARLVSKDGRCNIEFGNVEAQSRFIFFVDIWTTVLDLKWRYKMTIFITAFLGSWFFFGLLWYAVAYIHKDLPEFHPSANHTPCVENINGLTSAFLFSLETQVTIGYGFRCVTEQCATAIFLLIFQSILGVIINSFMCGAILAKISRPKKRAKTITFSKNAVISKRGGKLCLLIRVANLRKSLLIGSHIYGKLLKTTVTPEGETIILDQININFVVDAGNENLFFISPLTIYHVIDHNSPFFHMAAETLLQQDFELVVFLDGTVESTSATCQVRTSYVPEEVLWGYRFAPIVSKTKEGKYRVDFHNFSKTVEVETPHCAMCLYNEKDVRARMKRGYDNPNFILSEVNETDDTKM
bCat nuc transl = alters nuclear translocation of beta-catenin in HeLa cells; immunofluorescence imaging; AID 1665; nuclear translocation activity, % at 5 µM; 0.3% of 190,000 active;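 active = nuclear translocation activity above 50% at 5 µM, with a well cell count of 50 or more; inconclusive = wells under 50 cells across six images, flagged as toxic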;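 also: per-cell ratio of nuclear to cytoplasmic median beta-catenin stain intensity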
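System: HeLa cells, endogenous beta-catenin; compound dosing: 5 µM primary single dose, 0.1% DMSO, 0.02–20 µM confirmation series; incubation: 24 h compound exposure at 37°C, 5% CO2; signal: beta-catenin immunofluorescence imaging with DAPI; evaluation: % activation, nuclear-to-cytoplasmic median beta-catenin signal ratio per cell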
Cl transport mod = modulates chloride dependent transport by human KCC2. 2.2% of 190,000 active. AID 1456. KCC2 cells, thallium flux FluoZin-2 fluorescence. B-score of Tl+ flux slope (higher = more flux/activation; lower = inhibition) at 10 µM. Q9H2X9;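 active = thallium flux slope and its plate-corrected score both differing from the plate sample mean at a set confidence after two filtering rounds, in either direction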;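 also: slope of fluorescence scaled to starting intensity during 10 to 20 s after thallium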
Redox H2O2 prof = compounds producing H2O2 with reducing agent – biochemical, NIH compound library profiling, artefact control for MLSCN library redox annotation, primary screen | DTT-dependent redox cycling H2O2, phenol red/HRP absorbance; 100% = 100 µM peroxide control, 0% = buffer | activation, % at 10 µM | 0.03% of 200,000 active | AID 878;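 active = activation of at least 50% relative to the plate's high and low controls in the primary single-dose screen; inactive = activation below 50%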;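 also: compound incubated with DTT at 0.8 mM final as the reducing agent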
MT stabilize HCS = stabilizes microtubules in HeLa cells; HeLa tubulin immunostaining HCS, 24 h; share of cells brighter than vehicle mean+2SD; % tubulin-high responders, % at 10 µM; 0.83% of 200,000 active; AID 2205;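 active = plate Z-score above 3 for both tubulin-high and condensed-nucleus cell shares, with cell loss under 80%, at 10 µM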;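 also: anti alpha tubulin signal scored within the nucleus-defined area of each cell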
KCC2 sec1 = confirmation of human KCC2 transport modulators. shares compounds with Cl transport mod. HEK293-KCC2, thallium flux, FluoZin2 fluorescence; hits give high values. normalised thallium flux (F/F0 slope) at 10 µM. 15% of 3,700 active;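 active = thallium flux slope above the same plate's solvent-only control mean plus 3 SD; inconclusive = the two replicate wells disagree; inactive = no significant difference from solvent-only control wells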
KCC2 bumet counter = bumetanide-insensitive thallium flux in KCC2 cells with ouabain, counter-screen | shares compounds with Cl transport mod | HEK293-KCC2 + bumetanide/ouabain, thallium flux FluoZin2; hits give high values | normalized thallium flux at 10 µM | 49% of 3,700 active;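 active = thallium entry rate above the same plate's blocked-transporter control wells by more than 3 SD; inconclusive = the two repeat wells disagree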;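 also: raw slope of fluorescence over initial fluorescence between 10 and 20 s after thallium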
KCC2 secondary2 = KCC2 (human) modulation, second secondary assay; shares compounds with Cl transport mod; HEK293-KCC2, thallium flux FluoZin2 fluorescence; actives lie on both sides; F/F0 rise rate, 10–20 s post-thallium; normalized thallium flux at 10 µM; 23% of 3,700 active; AID 1715;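 active = thallium flux slope more than 3 SD above or below the plate's solvent-only control mean, mostly below; inconclusive = the two repeat wells disagreed; inactive = no significant shift from solvent-only controls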
HEK293 Tl flux = counter-screen for KCC2 modulators: effect in parental HEK293 cells. shares compounds with Cl transport mod. thallium flux FluoZin2, ouabain; baseline-ratio fluorescence slope, 10–20 s after thallium. thallium flux rate (normalised fluorescence) at 10 µM. 46% of 3,700 active. AID 1716;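 active = thallium flux rate significantly above the same plate's solvent-only control wells, beyond their mean plus 3 SD; inconclusive = the two replicate wells gave conflicting results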
KCC2 ouabain = KCC2 (human) modulation, ouabain retest | raw Tl+ flux slope (below DMSO = inhibition, above = activation) at 10 µM | 48% of 3,700 active | shares compounds with Cl transport mod | HEK293-KCC2, thallium flux FluoZin2 fluorescence; bidirectional: low = inhibitor, high = activator | AID 1717;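 active = thallium flux slope beyond 3 SD from same-plate DMSO control mean in most replicates, usually higher, sometimes lower; inconclusive = repeat tests gave conflicting results; inactive = no significant difference from controls in most replicates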;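 also: slope of initial-normalized fluorescence between seconds 10 and 20 after thallium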
HEK counter2 = parental HEK flux effect, counter-screen 2 | HEK293 parental, thallium flux FluoZin-2 fluorescence slope | 33% of 3,700 active | AID 1718 | thallium flux slope at 10 µM | shares compounds with Cl transport mod;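 active = thallium flux slope above the same plate's solvent-control mean plus 3 SD in both duplicate wells; inconclusive = duplicate wells that disagreed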;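 also: run without ouabain in cells lacking the KCC2 cotransporter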
Numbers stand for hits; 0 = inactive; ? = inconclusive; - = no result shown. The list is not random: actives were taken first. Their share in the collection is about 3.7%.

SMILES	ROMK mod	bCat nuc transl	Cl transport mod	Redox H2O2 prof	MT stabilize HCS	KCC2 sec1	KCC2 bumet counter	KCC2 secondary2	HEK293 Tl flux	KCC2 ouabain	HEK counter2
Cc1cc(-c2ccccc2C(=O)O)on1	-	0	0	0	0	-	-	-	-	-	-
O=C(O)CC/C(=N/NC(=O)c1cccs1)c1ccccc1	0	0	0	0	0	-	-	-	-	-	-
CCSc1nc(-c2ccccc2)c(C#N)c(=O)[nH]1	0	0	-	0	0	-	-	-	-	-	-
COc1ccc(OC)c(CN2CCN(c3ccccc3OC)CC2)c1	-	0	8.8	0	0	0	0	0	0	0	0
Cc1ccccc1-n1c([C@@H]2C[C@H]2c2ccccc2)n[nH]c1=S	-	0	0	-	-	-	-	-	-	-	-
CCCNC(=O)c1ccccc1NC(=O)COc1ccc(OC)cc1	0	0	6.5	0	0	0	?	0	0	0	0
COc1ccc(OCC(=O)NNC(=O)c2cc3ccccc3o2)cc1	0	0	5.1	0	0	0.013	0.017	0	?	?	0
CCOC(=O)c1cc(CC)sc1/N=C/c1c(O)ccc2ccccc12	0	0	0	0	0	-	-	-	-	-	-
COc1ccc(-n2c(Cc3cccn3C)nnc2SCC(=O)Nc2ccc(F)cc2)cc1	-	0	-3.11	0	0	0	0	0	0	0	0
COc1ccc(NS(=O)(=O)c2cccc(C(=O)NNC(=O)c3cc(C)oc3C)c2)cc1	0	0	0	0	0	-	-	-	-	-	-
CCCS(=O)(=O)N1CCC(C(=O)NCCC(C)C)CC1	0	0	0	0	0	-	-	-	-	-	-
c1ccc(CNc2ncnc3sc4c(c23)CCC4)nc1	-	0	-4.2	0	0	0	0	0	0.0059	0	0
O=C(c1ccco1)N1CCN(C(=O)c2ccccc2NS(=O)(=O)c2ccc(F)cc2)CC1	0	0	0	0	0	-	-	-	-	-	-
C/C(=N\NC(=S)NCc1ccccc1)c1ccccc1F	0	0	0	0	0	-	-	-	-	-	-
O=C(CC1CCC1)NC(c1ccccc1)c1ccccc1	0	0	0	0	0	-	-	-	-	-	-
CC1CCCCN1S(=O)(=O)c1ccc(C(=O)Nc2nnc(-c3ccccc3Cl)o2)cc1 (configuration not stated)	0	-	17.1	0	0	0.0141	0.053	0	?	0.0417	?
Cc1cccc(C(=O)Nc2cccc(Br)c2)c1[N+](=O)[O-]	0	0	0	0	0	-	-	-	-	-	-
Cc1ccc(C(=O)CSc2nnc(COc3cccc4cccnc34)o2)cc1	0	0	-4	0	0	?	?	?	0	0	0
N#Cc1c(-c2c(Cl)cccc2Cl)noc1/C=C/Nc1ccc(C(=O)O)cc1	0	0	-5.8	0	0	0	0	0.025	?	0.013	0
Cc1cc2oc3c(c(=O)c2cc1C)C(c1ccc(F)cc1)N(CCCN1CCOCC1)C3=O (configuration not stated)	-	0	0	0	0	-	-	-	-	-	-
Cc1ccc(C(OCC(C)(C)C[N+](C)(C)C)c2ccccc2)cc1 (configuration not stated)	0	0	0	0	0	-	-	-	-	-	-
Cc1ccccc1C(=O)N1CCN(c2ccc(NC(=S)NC(=O)c3cccs3)cc2)CC1	0	0	0	0	0	0	0.015	0	0	0	0
CCCCC(=Nc1ccccc1OC)C1=C(O)CC(c2ccccc2)CC1=O (configuration not stated)	0	0	0	0	0	-	-	-	-	-	-
